Bioassay records deposited in PubChem by Sanford-Burnham Center for Chemical Genomics.
CXCR6 block: CXCR6 (human) receptor inhibition; O00574; CHO-K1 PathHunter CXCR6 beta-arrestin, luminescence; inhibition, % at 20 µM; 360,000 tested, 0.36% active; AID 602244; in the data active = inhibition above about 34%, passing the limit was not always enough;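 also: antagonist mode with CXCL16 agonist at 10 nM final; 0% = 10 nM CXCL16 with DMSO and 100% = unstimulated wells without agonist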
Target sequence (O00574 whole entry, looked up): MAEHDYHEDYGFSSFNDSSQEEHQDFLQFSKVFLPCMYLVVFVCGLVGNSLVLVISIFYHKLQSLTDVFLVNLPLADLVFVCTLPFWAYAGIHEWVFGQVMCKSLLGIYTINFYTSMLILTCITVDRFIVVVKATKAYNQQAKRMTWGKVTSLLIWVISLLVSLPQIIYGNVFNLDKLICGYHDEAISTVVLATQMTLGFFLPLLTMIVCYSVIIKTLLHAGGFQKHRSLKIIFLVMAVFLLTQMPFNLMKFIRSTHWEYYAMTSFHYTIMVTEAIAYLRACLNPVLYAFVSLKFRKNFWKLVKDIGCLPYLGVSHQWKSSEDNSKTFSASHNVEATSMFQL
CCR6 antagonist: blocks CCL20-driven beta-arrestin recruitment at human CCR6; P51684; CHO-K1 CCR6 PathHunter beta-arrestin, luminescence, CCL20-stimulated; inhibition, % at 20 µM; 340,000 tested, 0.49% active;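 active = compounds whose inhibition of the agonist-driven luminescence signal at 20 µM reaches about 50%, limit read from the data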;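 also: cells stimulated with CCL20 at 14 nM final; plate controls were DMSO with CCL20 for no effect and DMSO without agonist for full effect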
Target sequence (P51684 whole entry, looked up): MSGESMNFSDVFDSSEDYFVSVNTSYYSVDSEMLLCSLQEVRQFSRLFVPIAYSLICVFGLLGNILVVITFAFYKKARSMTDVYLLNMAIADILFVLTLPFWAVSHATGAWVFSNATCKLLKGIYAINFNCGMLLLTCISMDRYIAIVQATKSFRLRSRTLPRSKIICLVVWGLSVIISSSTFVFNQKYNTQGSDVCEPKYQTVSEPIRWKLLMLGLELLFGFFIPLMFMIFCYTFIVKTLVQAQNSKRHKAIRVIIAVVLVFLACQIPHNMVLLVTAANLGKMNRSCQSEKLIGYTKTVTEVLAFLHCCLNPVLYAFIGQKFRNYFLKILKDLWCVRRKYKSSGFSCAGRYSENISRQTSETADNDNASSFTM
APJ agonist: agonists of human APJ apelin receptor; AID 2520; 330,000 tested, 0.11% active; activation, % at 20 µM; CHO-K1 APJ PathHunter beta-arrestin, luminescence; 0% DMSO wells, 100% apelin; P35414;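 active = activation more than six SD over the plate average, tested at 20 µM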;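 also: 0% = DMSO alone and 100% = apelin-13 at 10 nM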
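Test system: CHO-K1 APJ beta-arrestin complementation cell line. Amount: cell density 1000 per well. Controls: DMSO negative, 10 nM Apelin-13 positive. Signal: luminescent beta-gal fragment complementation, chemiluminescent substrate. Read-out basis: agonist-driven arrestin binding to APJ. Timing: compound stimulation 90 min at 25 °C, detection 60 min.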
TAG inh: inhibitors of triacylglycerol accumulation; AID 651582; H9c2 cells, Nile Red lipid (TAG) fluorescence; cells loaded with 200 µM oleic acid; 230,000 tested, 0.66% active; inhibition, % at 12.5 µM;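 active = pattern-corrected inhibition of lipid staining of at least 50% with the nuclear-stain viability signal not falling by more than 50%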;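 also: 0% = DMSO wells and 100% = triacsin C control wells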
APJ antagonist: blocks the human apelin receptor APJ; inhibition, % at 20 µM; P35414; 330,000 tested, 0.32% active; AID 2521; CHO-K1 APJ beta-arrestin complementation, luminescence;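 active = inhibition above about 40% at 20 µM, limit read from the data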;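 also: cells challenged with 10 nM apelin-13 agonist together with compound; plate controls were apelin-13 plus DMSO wells for no effect and DMSO wells lacking apelin-13 for full effect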
EBI2 block: antagonists of human EBI2 receptor | inhibition, % at 5 µM | P32249 | EBI2 beta-arrestin recruitment, luminescence, 7a,25-OHC stimulated | 360,000 tested, 0.81% active | AID 651636; in the data active = inhibition above about 38%;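 also: enzyme fragment complementation signal reports receptor beta-arrestin coupling in cells; 0% = agonist plus DMSO wells and 100% = wells without agonist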
* marks the source's active call; other numbers are inactive results; / = not tested or not shown. An excerpt weighted towards active compounds, which were near 1.9% of everything screened.

SMILES | CXCR6 block | CCR6 antagonist | APJ agonist | TAG inh | APJ antagonist | EBI2 block
CCCCN1CC(COCc2ccccc2)Oc2ccccc2S1(=O)=O (centres undefined) | 6.0 | 28.7 | / | -17.3 | / | 9.0
O=C(c1nc[nH]c1C(=O)N1CCN(c2ccccc2)CC1)N1CCN(c2ccccc2)CC1 | -0.6 | 0.5 | -4.9 | -18.4 | 0.2 | -2.4
CCC(/C=C1\Sc2ccc(OC)cc2N1CCO)=C\c1sc2ccc(OC)cc2[n+]1CCO | 8.9 | 67.6* | -1.7 | / | -33.2 | 9.4
COc1ccc(-n2nc3c(c2NC(=O)COc2ccccc2OC)CS(=O)(=O)C3)cc1 | 5.5 | / | / | 4.4 | / | 0.4
C=CCC[C@H](CCCCC)OC(=O)/C=C/[C@@H](O)[C@H](O)C[C@@H](O)CC=C | -3.4 | / | / | / | / | -5.2
CC(OC(=O)C1CCCCC1)C(=O)Nc1cccc([N+](=O)[O-])c1 (centres undefined) | -4.7 | 13.8 | -3.4 | 9.7 | 20.2 | -10.2
COc1ccc(C(=O)NNC(=S)NC(=O)C(C)(C)C)cc1 | 36.2 | 62.1* | -8.6 | -13.1 | 28.1 | 4.8
c1cc2c(cc1C1CCCCC1)c1c3n2CCCNC3CCC1 (centres undefined) | 3.8 | 70.5* | 0.2 | 76.8* | -3.8 | -17.4
COc1ccc(C(=O)C(C)Sc2nnc(C3CC3)n2C2CC2)cc1 (centres undefined) | 2.4 | 8.9 | -3.6 | 1.3 | 4.8 | 4.5
COc1ccc(NC(=S)N(CCCN2CCOCC2)Cc2cn(C)c3ccccc23)cc1 | 10.6 | 0.3 | -2.9 | / | -10.9 | 18.0
CC(=O)N1CCn2c3c(c(=O)c4cc(C)ccc42)CCC31 (centres undefined) | 12.0 | 27.1 | -10.7 | 2.1 | 40.4* | 6.9
Nc1nc(CCl)nc(N(c2ccccc2)c2ccccc2)n1 | 12.7 | 10.2 | -5.6 | 80.0* | 25.1 | 8.9
C/C(=N\NC(=S)Nc1ccc(F)cc1)c1ccc2c(c1)OCCO2 | 30.1 | 58.2* | -6.1 | / | 24.9 | -4.2
CC(C)(C)NC(=O)CSc1ncnc2c1cnn2-c1ccccc1 | -3.4 | -2.1 | 2.4 | / | 9.3 | 7.4
NC(c1ccncc1)c1ccc(Cl)cc1 (centres undefined) | -2.0 | / | / | 1.8 | / | -1.6
CCOc1ccc(NC(=O)CN(C)S(=O)(=O)c2cccc3cccnc23)cc1 | -1.8 | 14.8 | 1.3 | / | 15.6 | -4.2
COc1ccc(S(=O)(=O)N2CCOCC2)cc1NC(=O)[C@@H]1CCCN1C(=O)c1cccs1 | 0.6 | 96.1* | -2.0 | -8.6 | 2.0 | -6.7
C[C@H]1CN([C@@H](C)CO)C(=O)CCCn2nncc2CO[C@@H]1CN(C)C(=O)c1ccc2ccn(C)c2c1 | -3.1 | / | / | 0.3 | / | -4.5
C[C@H](CO)N1C[C@H](C)[C@@H](CN(C)S(=O)(=O)c2cn(C)cn2)Oc2ccc(NC(=O)C3CCCCC3)cc2C1=O | -3.0 | -4.2 | -2.1 | 7.3 | -9.2 | -3.5
CN(C)CC1CCC/C(=C\c2ccc(OC(=O)/C=C/c3ccccc3)cc2)C1=O (centres undefined) | 33.9 | 62.5* | / | 8.5 | / | 3.9
CCCCn1c(NC(=O)c2ccc(F)cc2)c(C#N)c2nc3ccccc3nc21 | / | / | -9.4 | / | 56.1* | /
Cc1nn(-c2ccccc2)c(Cl)c1CN(C(=O)CCl)c1cccc2ccccc12 | -1.5 | 18.0 | -2.6 | / | 13.8 | 59.5*
C=C(CC[C@@H](O)C(C)(C)O)[C@H]1CC[C@]2(C)[C@@H]1CCC1[C@@]3(C)CC[C@H](O)C(C)(C)C3CC[C@]12C (some centres undefined) | -6.1 | 69.2* | -2.4 | 2.7 | -7.5 | -5.3
O=C(COc1ccc2ccccc2c1Br)N1CCCC1 | 2.6 | -12.1 | 0.4 | 6.3 | -23.5 | 1.7
Cc1cc(=O)[nH]c2c1cnn2C(C)c1ccccc1 (centres undefined) | -8.3 | -6.6 | -3.1 | / | -11.0 | 1.5
SMILES | CXCR6 block | CCR6 antagonist | APJ agonist | TAG inh | APJ antagonist | EBI2 block
COc1cccc(-c2noc(-c3ccc(Cl)nc3)n2)c1 | 3.8 | -2.3 | -1.4 | -22.8 | -3.1 | 7.6
O=[N+]([O-])c1ccc(/C=N/N=C/c2ccc([N+](=O)[O-])o2)o1 | 37.1 | 61.2* | / | 106.7 | / | -7.1
Cn1c(C(=O)N2CCN(c3ccccn3)CC2)cc2ccccc21 | 4.0 | -1.1 | -2.0 | / | -7.2 | 32.5
COC(=O)c1ccc(CCc2cc(O)ccc2O)cc1 | 15.1 | 11.1 | / | 69.4 | / | -5.0
COC(=O)c1cc(=O)n(Cc2ccc(OC)cc2)c(=NCc2ccc(OC)cc2)s1 | 2.0 | 30.0 | -3.3 | / | 4.4 | 42.4
C(=N\NC1=Nc2cccc3cccc1c23)/c1ccccn1 | -4.5 | 8.1 | / | 50.6* | / | 8.8
CCn1cc([N+](=O)[O-])c(C(=O)N2N=C(c3ccc4ccccc4c3)CC2c2cc(Br)ccc2O)n1 (centres undefined) | 9.8 | -11.9 | 2.2 | 56.5* | 7.9 | -14.1
O=C1CC(C(=O)Nc2ccccc2)C2(CCCCC2)O1 (centres undefined) | -1.3 | -9.6 | -2.2 | -13.8 | 6.2 | -6.1
CCCCC(CC)CO (centres undefined) | -1.9 | -8.5 | -3.5 | / | 10.4 | -2.9
CCCC1=Nc2cc(C(=O)NCCCOC(C)C)ccc2Sc2ccccc21 | 8.4 | 15.4 | -5.1 | 40.1 | -18.8 | 7.4
C[C@@H](C(=O)NCCc1c[nH]c2ccccc12)[C@@H]1C[C@@]1(C)[C@@H](NC(=O)OCc1ccccc1)c1ccccc1 | 3.0 | 5.6 | -3.8 | -0.4 | 10.2 | 75.3*
Cc1sc(N2CCN(S(=O)(=O)c3ccc4c(c3)NC(=O)CO4)CC2)nc1-c1ccccc1 | 3.8 | -9.3 | -5.9 | / | -1.8 | -2.2
CCC(/C=C1\Sc2ccc(OC)cc2N1CC)=C\c1sc2ccc(OC)cc2[n+]1CCCS(=O)(=O)[O-] | 11.0 | 76.9* | -3.1 | / | 17.9 | -9.9
S=C(NCCCN1CCOCC1)Nc1ccc(Cl)cc1 | 74.5* | 7.1 | -2.0 | 8.0 | -24.3 | -1.8
COc1ccc(C(=O)COc2ccc(C(C)=O)cc2OC)cc1OC | 0.5 | 4.8 | / | -3.5 | / | -2.5
Nc1ccc(C(=O)N/N=C\c2cc(N=Nc3cccc4ccccc34)ccc2O)cc1 | 28.2 | 58.9* | -4.7 | 56.4* | 31.4 | 10.2
Cc1nn(-c2ccccc2)c(Cl)c1CN(C(=O)CCl)c1ccc(Cl)cc1 | -16.3 | 10.2 | / | / | / | 30.2
COC(=O)c1ccc(Cl)c(NC(=O)NC23CC4CC(CC(C4)C2)C3)c1 | -21.2 | 7.3 | 4.1 | 69.8* | 10.0 | -14.9
CC1(C)CCCN(C(=O)c2ccc3c(c2NCCO)C(=O)c2ccccc2C3=O)C1 | -0.3 | 22.1 | -0.5 | / | -12.2 | 38.4*
COC(=O)C1=C(C)NC2=C(C(=O)CC(c3cccs3)C2)C1c1ccsc1 (centres undefined) | 32.6 | 58.1* | / | 4.5 | / | 22.2
O=C1c2cccc3cccc(c23)C(=O)N1CC1CCN(CC(O)COc2ccc3ccccc3c2)CC1 (centres undefined) | 5.5 | 9.6 | -4.9 | -1.9 | -11.5 | 56.7*
COc1ccccc1C(=O)NNC(=S)NC(=O)c1cc(OC)c(OC)c(OC)c1 | 32.1 | 58.4* | -5.0 | 2.4 | 25.6 | 3.7
